Drawing on PubChem BioAssay AID623895 (Broad Institute, 2012), this text covers activity change, negative = cytotoxicity and AC50 for 41 compounds.

SMILES strings stand for the structures. Calls of active or inactive are those of the source.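 How the source made its calls: active means compounds with an ATP-loss curve whose half-maximal dose stays within twice the top dose, in every run; inconclusive means mixed run calls, weak flat effects or poor fits; inactive means the rest, including opposite-direction effects.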

One may read the AC50 as the concentration giving half of the maximal activity seen.

Test system in one experiment: not listed separately
The experiment can be described thus: cytotoxicity in ldlA[mSR-BI] CHO cells, dose response, cytotoxicity control for SR-BI HDL uptake inhibitor project, cell-based, 24 h, ATP luminescence, dry powder, set 6 (AID 623895). Conditions: ldlA[mSR-BI] CHO cells viability, ATP luminescence, 24 h; at 35 µM (top of the series). In a few lines: (§1)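 Material: ldlA[mSR-BI] cells; Input: 4,000 cells per well; Measured by: cell Titer Glo luminescence reporting cellular ATP; Schedule: 24 h at 37 °C, read after 10 min; Dosing: Eight-point compound dose series.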
Consider `C[C@@H]1CN([C@H](C)CO[Si](C)(C)C(C)(C)C)C(=O)c2cc(NC(=O)C3CCCCC3)ccc2O[C@H]1CN(C)C(=O)c1ccc(Cl)cc1`, for which the activity change, negative = cytotoxicity was -16.8% (inactive). For the compound `C[C@@H]1CN([C@H](C)CO)C(=O)c2cc(NC(=O)Nc3cccc4ccccc34)ccc2O[C@H]1CN(C)S(=O)(=O)c1ccc(Cl)cc1`, the activity change, negative = cytotoxicity is -10.4% (inactive).

For `C[C@@H]1CN([C@H](C)CO)C(=O)c2cc(NC(=O)Cc3cn(C)c4ccccc34)ccc2O[C@H]1CN(C)S(=O)(=O)c1ccccc1`, the activity change, negative = cytotoxicity is -5.11% (inactive).

As to `C[C@H]1CN([C@@H](C)CO)C(=O)c2cc(NC(=O)Cc3cn(C)c4ccccc34)ccc2O[C@H]1CN(C)S(=O)(=O)c1ccc(Cl)cc1`, the activity change, negative = cytotoxicity was -23.6% (inactive).

`C[C@@H]1CN([C@H](C)CN)C(=O)c2cc(NC(=O)Cc3cn(C)c4ccccc34)ccc2O[C@H]1CN(C)S(=O)(=O)c1ccc(Cl)cc1`: the activity change, negative = cytotoxicity was -0.334% (inactive). For `Cc1ccccc1-c1ccc2c(c1)O[C@@H](CN(C)C(=O)Nc1ccc(F)cc1)[C@H](C)CN([C@@H](C)CO)S2(=O)=O`, the activity change, negative = cytotoxicity is -23.7% (inactive). The same measure, in the same setting: the value for `C[C@@H]1CN([C@H](C)CO)C(=O)c2cc(NC(=O)Cc3cn(C)c4ccccc34)ccc2O[C@H]1CN(C)S(=O)(=O)c1cccs1` was -7.16% (inactive); that for `CC(C)NC(=O)Nc1cccc2c1O[C@@H](CN(C)Cc1ccc(C(F)(F)F)cc1)[C@@H](C)CN([C@@H](C)CO)C2=O` was -11.3% (inactive); that for `C[C@@H]1CN([C@H](C)CO)C(=O)c2cc(NC(=O)C3CC3)ccc2O[C@H]1CN(C)S(=O)(=O)c1ccc(Cl)cc1` was -13% (inactive). As for `Cc1ccc(OCc2cc(C(=O)N3CCCC(O)C3)no2)cn1` (stereo unspecified), the activity change, negative = cytotoxicity was -19.7% (inactive). Turning to `C[C@@H]1CN([C@H](C)CO)C(=O)c2cc(NC(=O)C3CCCCC3)ccc2O[C@H]1CN(C)S(=O)(=O)c1ccccc1Cl`, the activity change, negative = cytotoxicity is -18.6% (inactive). Same read-out and setting: the figure for `C[C@@H]1CN([C@H](C)CO)C(=O)c2cc(NC(=O)Cc3cn(C)c4ccccc34)ccc2O[C@H]1CN(C)C(=O)Nc1cccc2ccccc12` is -4.64% (inactive). On the same count and under the same terms, the value for `C[C@@H]1CN([C@H](C)CO)C(=O)c2cc(NS(=O)(=O)c3cccs3)ccc2O[C@H]1CN(C)S(=O)(=O)c1ccc(Cl)cc1` was 1.79% (inactive). Consider `C[C@@H]1CN([C@H](C)CO)C(=O)c2cc(NC(=O)Cc3cn(C)c4ccccc34)ccc2O[C@@H]1CN(C)S(=O)(=O)c1ccc(Cl)cc1`, for which the activity change, negative = cytotoxicity is -21.3% (inactive). For `COc1ccc(NC(=O)Nc2ccc3c(c2)C(=O)N([C@H](C)CO)C[C@@H](C)[C@H](CN(C)S(=O)(=O)c2ccc(Cl)cc2)O3)cc1`, the activity change, negative = cytotoxicity is -15.6% (inactive).

On to `O=C(O)CC(C(=O)Nc1cccc(C(F)(F)F)c1)C1CCCO1` (stereo unspecified), for which the activity change, negative = cytotoxicity was -9.62% (inactive).

Take `C[C@@H]1CN([C@H](C)CO)C(=O)c2cc(NS(=O)(=O)c3ccccc3)ccc2O[C@H]1CN(C)S(=O)(=O)c1ccc(Cl)cc1`: the activity change, negative = cytotoxicity was -8.14% (inactive).

On to `Cc1noc(C)c1NC(=O)Nc1ccc2c(c1)C(=O)N([C@H](C)CO)C[C@@H](C)[C@H](CN(C)S(=O)(=O)c1ccc(Cl)cc1)O2`, for which the activity change, negative = cytotoxicity is -7.8% (inactive).

`C[C@@H]1CN([C@H](C)CO)C(=O)c2cc(NC(=O)c3ccncc3)ccc2O[C@H]1CN(C)S(=O)(=O)c1ccc(Cl)cc1`: the activity change, negative = cytotoxicity is 4.97% (inactive).

Take `C[C@@H]1CN([C@@H](C)CO)C(=O)Cc2cc(N(C)C)ccc2O[C@@H]1CN(C)Cc1ccc(C(=O)O)cc1`: the activity change, negative = cytotoxicity was 4.97% (inactive). With `O=C1C2C3C=CC(C3)C2C(=O)N1c1cccc(N2C(=O)C3C4C=CC(C4)C3C2=O)n1` (stereo unspecified), the activity change, negative = cytotoxicity was -8.55% (inactive). Take `C[C@@H]1CN([C@@H](C)CO)C(=O)Cc2cc(NS(=O)(=O)c3cn(C)cn3)ccc2O[C@H]1CN(C)Cc1ccc(Cl)c(Cl)c1`: the activity change, negative = cytotoxicity is 3.09% (inactive). The same measure, in the same setting: the figure for `COc1ccc(-c2nnn(CC(=O)N(C3CCCCC3)C(C)C(=O)NC3CCCCC3)n2)cc1OC` (stereo unspecified) is -9.26% (inactive). Consider `C[C@@H]1CN([C@@H](C)CO)C(=O)Cc2cc(NS(C)(=O)=O)ccc2O[C@@H]1CN(C)Cc1ccc(C(F)(F)F)cc1`, for which the activity change, negative = cytotoxicity was -12.8% (inactive).

Turning to `C[C@@H]1CN([C@H](C)CO)C(=O)c2cc(NC(=O)Cc3cn(C)c4ccccc34)ccc2O[C@H]1CN(C)CC1CCCCC1`, the activity change, negative = cytotoxicity is -22.1% (inactive).

Turning to `CC(=O)Nc1ccc(Cl)c(C(=O)Nc2ccc(N3CCN(C(=O)OC(C)(C)C)CC3)cc2)c1`, the activity change, negative = cytotoxicity was -29.2% (inactive). Regarding `C[C@@H]1CN([C@H](C)CO)C(=O)c2cc(NC(=O)Cc3cn(C)c4ccccc34)ccc2O[C@H]1CN(C)Cc1ccc(-c2ccccc2)cc1`, the activity change, negative = cytotoxicity was -34.9% (inactive). Regarding `COc1ccc(CN(C)C[C@@H]2Oc3ccc(NC(=O)Cc4cn(C)c5ccccc45)cc3C(=O)N([C@H](C)CO)C[C@H]2C)cc1`, the activity change, negative = cytotoxicity was -17.6% (inactive). On to `COc1ccc(S(=O)(=O)Nc2ccc3c(c2)C(=O)N([C@H](C)CO)C[C@@H](C)[C@H](CN(C)S(=O)(=O)c2ccc(Cl)cc2)O3)cc1`, for which the activity change, negative = cytotoxicity was -22.9% (inactive). Take `C[C@H](CO)N1C[C@H](C)[C@@H](CN(C)S(=O)(=O)c2ccc(Cl)cc2)Oc2ccc(NC(=O)Cc3cn(C)c4ccccc34)cc2C1=O`: the activity change, negative = cytotoxicity was -25.3% (inactive).

In the case of `COc1ccc(NC(=O)N(C)C[C@@H]2Oc3ccc(NC(=O)Cc4cn(C)c5ccccc45)cc3C(=O)N([C@H](C)CO)C[C@H]2C)cc1`, the activity change, negative = cytotoxicity was 13.1% (inactive).

In the case of `CNC[C@@H]1Oc2ccc(NC(=O)Cc3cn(C)c4ccccc34)cc2C(=O)N([C@H](C)CO)C[C@H]1C`, the activity change, negative = cytotoxicity is 14.8% (inactive).

On to `C[C@@H]1CN([C@H](C)CO)C(=O)c2cc(NC(=O)Nc3ccc(C(F)(F)F)cc3)ccc2O[C@H]1CN(C)S(=O)(=O)c1ccc(Cl)cc1`, for which the activity change, negative = cytotoxicity is -31.8% (inactive). Regarding `C[C@H]1CN([C@@H](C)CO)C(=O)c2cc(NC(=O)Cc3cn(C)c4ccccc34)ccc2O[C@@H]1CN(C)S(=O)(=O)c1ccc(Cl)cc1`, the activity change, negative = cytotoxicity was -20.1% (inactive).

Turning to `C[C@@H]1CN([C@H](C)CO)C(=O)c2cc(NC(=O)Cc3cn(C)c4ccccc34)ccc2O[C@H]1CN(C)S(=O)(=O)c1ccc(Cl)cc1`, the activity change, negative = cytotoxicity is -19.8% (inactive).

For the compound `C[C@@H]1CN([C@H](C)CO)C(=O)c2cc(NS(=O)(=O)c3cn(C)cn3)ccc2O[C@H]1CN(C)S(=O)(=O)c1ccc(Cl)cc1`, the activity change, negative = cytotoxicity was 1.24% (inactive). As for `C[C@@H]1CN([C@H](C)CO)C(=O)c2cc(NC(=O)Cc3cn(C)c4ccccc34)ccc2O[C@H]1CN(C)Cc1ccc(C(=O)O)cc1`, the activity change, negative = cytotoxicity is -1% (inactive). As to `CNC[C@@H]1OCCCC[C@@H](C)Oc2ccc(NS(=O)(=O)c3ccc(Cl)cc3)cc2C(=O)N([C@H](C)CO)C[C@H]1C`, the activity change, negative = cytotoxicity is -5.46% (inactive).

The next experiment deals with ldlA[mSR-BI] CHO cells viability, ATP luminescence, 24 h. The experiment is described as above.
Details: not given
The procedure, abridged: as §1
Turning to `C[C@@H]1CN([C@H](C)CN(C)C)C(=O)c2cc(NC(=O)Cc3cn(C)c4ccccc34)ccc2O[C@H]1CN(C)S(=O)(=O)c1ccc(Cl)cc1`, the AC50 is 15.3 µM. Regarding `CCCCCCC1CCC/C1=N\NC(N)=S` (stereo unspecified), the AC50 is 3.81 µM.

As for `COc1c(NC(=O)C(=O)c2ccc(OCCN3CCOCC3)c3ccccc23)cc(C(C)(C)C)cc1NS(C)(=O)=O`, the AC50 is 34.3 µM.
